# Experimental data from ChEMBL document CHEMBL1128222, “Novel inhibitors for multidrug resistance: 1,3,5-triazacycloheptanes” (J Med Chem, 1995).
# Tests used:
# P388/S [1] = assay: In vitro relative vinblastin uptake into P388/s (murine leukemia) cells following 10 uM treatment.; assay type: functional, Mus musculus
# How it was run: (§1)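 10^6 P388/S or P388/ADR cells in 1 mL of 20 mM Hepes-buffered medium, pH 7.4. They are incubated with 4.6 kBq [3H]vinblastine with or without 10 μM compound (DMSO final 1%) at 37 °C for 30 min. Cells are then chilled, pelleted at 2 °C and washed twice in cold PBS. They are solubilized in NaOH and counted. The value is uptake relative to untreated cells.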
# P388/ADR [2] = assay: In vitro relative vinblastin uptake into P388/ADR (murine leukemia/multidrug resistant) cells following 10 uM treatment.; assay type: functional, Mus musculus; how it was run: as §1
# P388/S [3] = assay: Evaluation of inhibitory activity and cisplatin against drug sensitive P388 cells (P388/S) cells; assay type: functional, cell-based, Mus musculus; conditions: Mus musculus, P388/S
# How it was run: (§2)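 P388/S or P388/ADR cells at 10^5 cells/mL in RPMI-1640/10% FCS medium. They receive graded adriamycin, mitomycin C or cisplatin, alone or together with 2.5 μM modulator, for 48 h (DMSO final 0.25%). Growth is read by MTT and the antitumor-drug IC50 is reported.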
# P388/ADR [4] = assay: Evaluation of inhibitory activity and adriamycin against multidrug resistant P388 cells (P388/ADR) cells; conditions: Mus musculus
# Mus musculus [5] = assay: Evaluation of Survival of mice upon intraperitoneal injection of VBL and/or oral administration on days 1-4 and 6-8 at a concentration of 10 mg/kg; assay type: functional
# How it was run: (§3)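 Female CD2F1 mice, 5 per group, were inoculated i.p. with 1.0 × 10^6 P388/ADR cells on day 0. VBL was given by i.p. injection and/or the test agent orally on days 1-4 and 6-8. Read-out was survival days (average ± SD) and ILS (%) against the untreated group, with P < 0.05 by Student's t-test or a two-sample test with Welch's correction.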
# P388/ADR [6] = assay: In vitro for the inhibitory activity against multidrug resistant P388 cells (P388/ADR) cells at a concentration of 2.5 uM; assay type: functional, cell-based; conditions: Mus musculus
# How it was run: (§4)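 P388/S and P388/ADR murine leukemia cells are maintained by weekly intraperitoneal passage in female CDF1 mice. For the assay they are seeded at 10^5 cells/mL in RPMI-1640 with 10% FCS, 20 μM β-mercaptoethanol and 100 μg/mL kanamycin. Vinblastine is given with or without modulator (0–5.0 μM; DMSO final 0.25%) for 48 h. Growth is read by MTT and vinblastine IC50 is reported.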
# P388/ADR [7] = assay: Relative increase in inhibitory activity against multidrug resistant P388 cells (P388/ADR) cells at a concentration of 1.0 uM in presence of vinblastine; assay type: functional, Mus musculus
# How it was run: (§5)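 Same 48 h MTT growth assay in P388/S or P388/ADR cells at 10^5 cells/mL. Vinblastine IC50 is found alone and with modulator at 1.0, 2.5 or 5.0 μM. The value is the relative increase in vinblastine growth-inhibitory effect, taken as the fold change in IC50 from the combined treatment.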
# P388/ADR [8] = assay: Relative increase in inhibitory activity against multidrug resistant P388 cells (P388/ADR) cells at a concentration of 2.5 uM in presence of vinblastine; assay type: functional, Mus musculus; how it was run: as §5
# P388/ADR [9] = assay: Inhibitory activity against multidrug resistant P388 cells (P388/ADR) cells at a concentration of 2.5 uM in presence of mitomycin C; conditions: Mus musculus
# Mus musculus [10] = assay: Evaluation of Survival of mice upon intraperitoneal injection of VBL and/or oral administration on days 1-4 and 6-8 at a concentration of 20 mg/kg; assay type: functional; how it was run: as §3
# P388/ADR [11] = assay: In vitro for the inhibitory activity against multidrug resistant P388 cells (P388/ADR) cells at a concentration of 1.0 uM; assay type: functional, cell-based; conditions: Mus musculus; how it was run: as §4
# P388/S [12] = assay: Relative increase in inhibitory activity against drug sensitive P388 cells (P388/S) cells at a concentration of 5.0 uM in presence of vinblastine; assay type: functional, Mus musculus; how it was run: as §5
# P388/S [13] = assay: Inhibitory activity against drug sensitive P388 cells (P388/S) cells in presence of cisplatin; assay type: functional, cell-based; conditions: Mus musculus; how it was run: as §2
# Mus musculus [14] = assay: Evaluation of Survival of mice intraperitoneal injection of VBL and/or oral administration on days 1-4 and 6-8 at a concentration of 40 mg/kg in mice; assay type: functional; how it was run: as §3
# P388/S [15] = assay: In vitro evaluation for the inhibitory activity against drug sensitive P388 cells (P388/S) cells at a concentration of 0 uM; assay type: functional, cell-based; conditions: Mus musculus; how it was run: as §4
# P388/S [16] = assay: Relative increase in inhibitory activity against drug sensitive P388 cells (P388/S) cells at a concentration of 1.0 uM in presence of vinblastine; assay type: functional, Mus musculus; how it was run: as §5
# P388/ADR [17] = assay: Inhibitory activity against multidrug resistant P388 cells (P388/ADR) cells at a concentration of 2.5 uM in presence of adriamycin; conditions: Mus musculus
# P388/S [18] = assay: Inhibitory activity against drug sensitive P388 cells (P388/S) cells in presence of adriamycin; assay type: functional, cell-based; conditions: Mus musculus; how it was run: as §2
# Mus musculus [19] = assay: Evaluation of ILS percentage of mice upon intraperitoneal injection of VBL / oral administration on days 1-4 and 6-8 at a concentration of 40 mg/kg; assay type: functional; how it was run: as §3
# Mus musculus [20] = assay: Evaluation of ILS percentage of mice upon intraperitoneal injection of VBL and/or oral administration on days 1-4 and 6-8 at a concentration of 10 mg/kg; assay type: functional; how it was run: as §3
# P388/S [21] = assay: Inhibitory activity against drug sensitive P388 cells (P388/S) cells in presence of mitomycin C; assay type: functional, cell-based; conditions: Mus musculus; how it was run: as §2
# P388/S [22] = assay: Relative increase in inhibitory activity against drug sensitive P388 cells (P388/S) cells at a concentration of 2.5 uM in presence of vinblastine; assay type: functional, Mus musculus; how it was run: as §5
# P388/ADR [23] = assay: In vitro for the inhibitory activity against multidrug resistant P388 cells (P388/ADR) cells at a concentration of 5 uM; assay type: functional, cell-based; conditions: Mus musculus; how it was run: as §4
# P388/S [24] = assay: In vitro evaluation for the inhibitory activity against drug sensitive P388 cells (P388/S) cells at a concentration of 2.5 uM; assay type: functional, cell-based; conditions: Mus musculus; how it was run: as §4
# P388/ADR [25] = assay: Inhibitory activity against multidrug resistant P388 cells (P388/ADR) cells at a concentration of 2.5 uM in presence of cisplatin; conditions: Mus musculus
# P388/S [26] = assay: In vitro evaluation for the inhibitory activity against drug sensitive P388 cells (P388/S) cells at a concentration of 5.0 uM; assay type: functional, cell-based; conditions: Mus musculus; how it was run: as §4
# P388/ADR [27] = assay: In vitro for the inhibitory activity against multidrug resistant P388 cells (P388/ADR) cells at a concentration of 0 uM; assay type: functional, cell-based; conditions: Mus musculus; how it was run: as §4
# P388/S [28] = assay: In vitro evaluation for the inhibitory activity against drug sensitive P388 cells (P388/S) cells at a concentration of 1.0 uM; assay type: functional, cell-based; conditions: Mus musculus; how it was run: as §4
# P388/ADR [29] = assay: Relative increase in inhibitory activity against multidrug resistant P388 cells (P388/ADR) cells at a concentration of 5.0 uM in presence of vinblastine; assay type: functional, Mus musculus; how it was run: as §5
# Mus musculus [30] = assay: Evaluation of ILS percentage of mice upon intraperitoneal injection of VBL / oral administration on days 1-4 and 6-8 at a concentration of 20 mg/kg; assay type: functional; how it was run: as §3
smiles,measurement,setting,value
O=C1NC(=O)N(Cc2ccc(Cl)cc2)CCCN1Cc1ccc(Cl)cc1,Relative uptake,P388/S [1],1.17
same,Relative uptake,P388/ADR [2],2.86
O=C1NC(=O)N(Cc2ccccc2)CCCN1Cc1ccccc1,Relative uptake,P388/S [1],0.93
same,Relative uptake,P388/ADR [2],1.78
Clc1ccc(CNCCNCc2ccc(Cl)cc2)cc1,Relative uptake,P388/S [1],1.04
same,Relative uptake,P388/ADR [2],2.62
S=C1NC(=S)N(Cc2ccccc2)CCN1Cc1ccccc1,Relative uptake,P388/S [1],1.26
same,Relative uptake,P388/ADR [2],4.16
S=C1NC(=S)N(Cc2ccc(Cl)cc2)CCN1Cc1ccc(Cl)cc1,Relative uptake,P388/S [1],1.48
same,Relative uptake,P388/ADR [2],6
CSC1=NC(=O)N(Cc2ccccc2)CCN1Cc1ccccc1,Relative uptake,P388/S [1],1.37
same,Relative uptake,P388/ADR [2],2.13
O=C1NC(=S)N(Cc2cccc(Cl)c2)CCN1Cc1cccc(Cl)c1,Relative uptake,P388/S [1],1.26
same,Relative uptake,P388/ADR [2],6.14
O=C1NC(=O)N(Cc2cccc(Cl)c2)CCCN1Cc1cccc(Cl)c1,Relative uptake,P388/S [1],1.12
same,Relative uptake,P388/ADR [2],2.62
COc1ccc(CN2CCCN(Cc3ccc(OC)c(OC)c3)C(=O)NC2=O)cc1OC,Relative uptake,P388/S [1],1.06
same,Relative uptake,P388/ADR [2],1.11
CSC1=NC(=O)N(Cc2cccc(Cl)c2)CCN1Cc1cccc(Cl)c1,Relative uptake,P388/S [1],1.16
same,Relative uptake,P388/ADR [2],6.75
COc1ccc(CN2CCN(Cc3ccc(OC)c(OC)c3)C(=S)NC2=S)cc1OC,Relative uptake,P388/S [1],1.21
same,Relative uptake,P388/ADR [2],5.26
COc1ccc(CN2CCN(Cc3ccc(OC)c(OC)c3)C(=O)NC2=O)cc1OC,Relative uptake,P388/S [1],0.93
same,Relative uptake,P388/ADR [2],1.16
COC12[C@H](COC(N)=O)C3=C(C(=O)C(C)=C(N)C3=O)N1C[C@@H]1N[C@@H]12.CSC1=NC(=O)N(Cc2ccc(Cl)cc2)CCN1Cc1ccc(Cl)cc1,IC50,P388/S [3],44 nM
same,IC50,P388/ADR [4],264 nM
COc1cccc2c1C(=O)c1c(O)c3c(c(O)c1C2=O)C[C@@](O)(C(=O)CO)C[C@@H]3OC1C[C@H](N)[C@H](O)[C@H](C)O1.CSC1=NC(=O)N(Cc2ccc(Cl)cc2)CCN1Cc1ccc(Cl)cc1 (some centres undefined),IC50,P388/S [3],13 nM
same,IC50,P388/ADR [4],90 nM
CC[C@]1(O)C[C@H]2CN(CCc3c([nH]c4ccccc34)[C@@](C(=O)OC)(c3cc4c(cc3OC)N(C)[C@H]3[C@@](O)(C(=O)OC)[C@H](OC(C)=O)[C@]5(CC)C=CCN6CC[C@]43[C@@H]65)C2)C1.CSC1=NC(=O)N(Cc2ccc(Cl)cc2)CCN1Cc1ccc(Cl)cc1,Survival days,Mus musculus [5],11.6
same,IC50,P388/ADR [6],6.2 nM
same,Relative activity,P388/ADR [7],3.2
same,Relative activity,P388/ADR [8],11
same,IC50,P388/ADR [9],264 nM
same,Survival days,Mus musculus [10],13.2
same,IC50,P388/ADR [11],23 nM
same,Relative activity,P388/S [12],4.3
same,IC50,P388/S [13],72 nM
same,Survival days,Mus musculus [14],14
same,IC50,P388/S [15],1.7 nM
same,Relative activity,P388/S [16],1.9
same,IC50,P388/ADR [17],90 nM
same,IC50,P388/S [18],13 nM
same,ILS at 40 mg/kg,Mus musculus [19],45.8%
same,ILS at 10 mg/kg,Mus musculus [20],20.8%
same,IC50,P388/S [21],44 nM
same,Relative activity,P388/S [22],2.4
same,IC50,P388/ADR [23],2.2 nM
same,IC50,P388/S [24],0.7 nM
same,IC50,P388/ADR [25],51 nM
same,IC50,P388/S [26],0.4 nM
same,IC50,P388/ADR [27],70 nM
same,IC50,P388/S [28],0.9 nM
same,Relative activity,P388/ADR [29],23
same,ILS at 20 mg/kg,Mus musculus [30],37.5%
